# In the library only some 0.59% were active in any assay of this set; here they are far more common.
# TRPML3 agonist: human mucolipin-3 channel agonism; HEK293 TRPML3-YFP, Fluo-8 calcium fluorescence; 100% = the carbachol control signal; activation, % at 3 µM; 220,000 tested, 0.29% active; Q8TDD5;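 active = activation above its plate's cutoff, the mean activation of the plate's test wells plus 3 SD, cut at about 12% in these data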;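 note: 0% = DMSO only wells and 100% = carbachol wells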
#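 Material: HEK293 cells stably carrying human TRPML3-YFP; compound dosing: single dose, 3 µM final nominal compound, 0.3% DMSO final; incubation: 1-h 37 °C dye load, 5-s basal, 120-s post-compound reads; technique: Fluo-8 intracellular calcium fluorescence, excitation 470-495 nm, emission 515-575 nm; read-out basis: percent activation from peak-to-basal fluorescence ratio, scaled between DMSO and carbachol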
# zfTRPN1 agonist: zebrafish TRPN1 (NompC) channel agonism; 220,000 tested, 0.18% active; activation, % at 3 µM; AID 1424; HEK293 zebrafish TRPN1-YFP, Fluo-8 calcium fluorescence; 100% = response to 87 µM carbachol;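 active = activation above its plate's cutoff, the mean activation of test wells on that plate plus 3 SD, cut at about 19% in these data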;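 note: 0% = DMSO alone and 100% = 87 µM carbachol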
#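 Material: zebrafish TRPN1-YFP in HEK293 cells. Doses: one dose of 3 µM, 0.3% DMSO. Incubation: dye 1 h 37 °C plus 30 min RT. Measured by: intracellular calcium fluorescence with Fluo-8.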
# V1R ag counter: V1a receptor agonism, counter-screen for OXTR agonists | CHO-V1R cells, Fluo-8 calcium fluorescence, agonist mode; 0% DMSO, 100% 3 nM vasopressin | activation, % at 3 µM | 320,000 tested, 0.25% active | AID 2797;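 active = activation above the mean activation of all tested compounds plus 3 SD, per screening run, cut at about 20% in these data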;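 note: signal is peak over basal fluorescence ratio across a 100 second FLIPR read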
# Target sequence (P37288 whole entry, looked up): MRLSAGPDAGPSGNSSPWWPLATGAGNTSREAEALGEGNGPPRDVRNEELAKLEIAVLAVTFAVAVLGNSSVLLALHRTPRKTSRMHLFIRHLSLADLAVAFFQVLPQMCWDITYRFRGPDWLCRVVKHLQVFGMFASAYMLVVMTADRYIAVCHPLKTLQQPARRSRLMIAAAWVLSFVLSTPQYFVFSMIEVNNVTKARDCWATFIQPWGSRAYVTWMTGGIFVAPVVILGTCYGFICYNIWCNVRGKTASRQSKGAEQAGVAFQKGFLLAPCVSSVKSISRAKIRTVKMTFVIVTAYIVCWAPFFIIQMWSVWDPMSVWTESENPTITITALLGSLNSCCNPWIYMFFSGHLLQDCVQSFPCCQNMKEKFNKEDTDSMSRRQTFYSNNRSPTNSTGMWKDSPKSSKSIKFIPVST
# OXTR potentiator: human OXTR potentiation | P30559 | CHO-OTR cells, Fluo-8 calcium fluorescence, potentiator mode; 0% = oxytocin EC15, 100% = EC100 | activation, % at 3 µM | 320,000 tested, 0.061% active;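 active = activation above that plate's cutoff, the mean activation of tested compounds plus 3 SD, cut at about 6.6% in these data, passing the limit was not always enough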;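 note: 100% uses oxytocin at 75 nM as the full agonist control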
#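 Assay system: CHO cell line stably expressing human OTR | Also added: Oxytocin at about EC15, sub-maximal agonist stimulus | Times: Compound 6 min at room temperature before oxytocin, 100 s read | Measured by: Fluo-8 intracellular calcium fluorescence, ex 470-495, em 515-575 nm | Controls: EC15 oxytocin alone as 0%, 75 nM oxytocin as 100%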
# OXTR agonist: human OXTR agonism; P30559; CHO-OTR cells, Fluo-8 calcium fluorescence; normalized: DMSO 0%, oxytocin 100%; activation, % at 3 µM; 320,000 tested, 0.32% active; AID 2435;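 active = activation above the mean of all tested compounds plus 3 SD, cutoff set per screening run, cut at about 20% in these data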;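 note: peak over basal fluorescence ratio from a 100 s FLIPR kinetic read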
# V1R ag confirm: confirmation of human vasopressin V1a receptor agonists; shares compounds with V1R ag counter; CHO-V1R cells, Fluo-8 calcium fluorescence, agonist; activation, % at 3 µM; 180 tested, 20% active; AID 434964;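 active = average activation exceeds primary screen hit cutoff, cut at about 21% in these data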;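 note: peak over basal fluorescence ratio during a 100 s FLIPR read; 0% = DMSO only wells and 100% = 3 nM vasopressin wells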
# OXTR ag counter: OXTR agonism, counter-screen for V1R agonists; shares compounds with V1R ag counter; CHO-OTR cells, Fluo-8 calcium fluorescence, agonist; activation, % at 3 µM; 180 tested, 10% active; AID 434969;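 active = mean activation over three repeats above the cutoff from the earlier oxytocin receptor agonist screen, cut at about 20% in these data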;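 note: peak over minimum fluorescence ratio within a 100 second FLIPR read; 0% = DMSO only wells and 100% = oxytocin high control wells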
# Starred values were filed as active, the others as inactive; / = not tested or not shown.
SMILES,TRPML3 agonist,zfTRPN1 agonist,V1R ag counter,OXTR potentiator,OXTR agonist,V1R ag confirm,OXTR ag counter
NC(=O)Nc1ccc(Oc2ncc(C(F)(F)F)cc2Cl)cc1,1,0,13,-11,0,/,/
COc1ccc(C(C)=O)cc1CC(=O)Nc1ccc2c(c1)CCC2,/,/,1,-12,0,/,/
Cc1ccc2[nH]c(C(=O)N/N=C/c3ccccc3O)c(C)c2c1,/,/,22*,-16,5,1,0
Cc1[nH]nc2c1C(c1ccco1)C(C#N)=C(N)O2 (stereo not drawn),1,-1,1,0,1,/,/
O=C(COC(=O)c1cc(S(=O)(=O)N2CCCC2)ccc1O)Nc1ccc(S(=O)(=O)N2CCOCC2)cc1,1,0,1,-9,0,/,/
CCn1c(=O)c(C(=O)NNC(=O)c2cccc(Cl)c2)c(O)c2ccccc21,/,/,26*,-11,14,17,11
CCN1CCN(CC(=O)Nc2ccc(C(C)=O)cc2)CC1,/,/,2,-13,3,/,/
Cc1ccc(NC(=O)CN(C)S(=O)(=O)c2cccc3cccnc23)cc1C,/,/,3,-3,3,/,/
S=C(NCc1ccc(Cl)cc1)Nc1ccncc1,/,/,22*,-16,17,14,16
CNC(=O)c1[nH]cnc1C(=O)Nc1ccccn1,0,2,43*,-1,3,1,0
COc1ccccc1N1CCN(C2CCCN(C(=O)CCc3cnn(C)c3)C2)CC1 (stereo not drawn),/,/,0,1,-1,/,/
CCC(C)(C)c1ccc(OCCCC[n+]2cccc(C)c2C)c(C(C)(C)CC)c1,0,0,31*,-14,17,7,3
COc1ccc(-c2ccc(C3C(C#N)=C(N)Oc4n[nH]c(C)c43)o2)cc1 (stereo not drawn),7,4,24*,-10,5,6,6
O=C(NC(=S)NCCc1ccccn1)c1ccco1,0,0,117*,0,0,0,0
O=C(NC(=S)N1CCN(c2nc(-c3ccccc3)cs2)CC1)c1cncc(Br)c1,1,0,1,-9,0,/,/
CCOc1ccc(CONS(=O)(=O)c2ccc(NC(C)=O)cc2)cc1Cl,1,2,23*,-19,11,9,8
O=C(Cn1c(=O)oc2ccccc21)N1CCN(S(=O)(=O)c2ccccc2)CC1,/,/,0,-1,-1,/,/
COc1ccc(CCn2c(C3CCCCC3)nc3c(c(=O)c4ccccc4n3C)c2=O)cc1,12*,22*,28*,-19,10,11,15
CCc1ccc(N=Nc2ccc(O)c3[nH]cnc23)cc1,/,/,23*,-8,14,26*,16
CC(C)Cn1cnc2c(c(-c3ccccc3)c(-c3ccccc3)n2Cc2ccco2)c1=N,0,-2,8,-14,5,/,/
Cc1ccc(-c2c(C(=O)N/N=C/c3ccco3)nnn2-c2nonc2N)cc1,/,/,28*,-10,9,8,11
CCCCCCCCCCC[N+](C)(C)CC/C=C1/c2ccccc2Sc2ccc(Cl)cc21,/,/,38*,-13,1,11,17
Cc1ccc(-n2c(SCC(=O)N3Cc4ccccc4CC3C(=O)O)nnc2-c2cccnc2)c(C)c1 (stereo not drawn),1,0,0,-6,0,/,/
O=C(C1CCN(S(=O)(=O)c2ccccc2F)CC1)N1CCc2ccccc2C1,1,1,1,-6,1,/,/
CC(C)c1ccc(NC(=O)C2CCC(CNC(=O)[C@@H]3Cc4ccccc4CN3)CC2)cc1 (stereo partly drawn),/,/,24*,-8,16,4,10
C=CCn1cc(CN2CCC(C(=O)Nc3cccc(-c4cccc(Cl)c4)c3)CC2)c(C)n1,/,/,22*,-8,5,0,0
CN(CC(=O)O/N=C(\N)c1ccccn1)S(=O)(=O)c1ccccc1,0,0,0,4,0,/,/
CCN(CC1CCCO1)C(=O)C1CCN(C2CCN(Cc3ccccc3C)CC2)CC1 (stereo not drawn),/,/,0,-1,0,/,/
CCOC(=O)c1c(NC(=O)CSc2nc3ccc(C)cc3[nH]2)sc2c1CC(C)(C)NC2(C)C,/,/,22*,-14,15,2,9

# Assay outcomes as filed in PubChem.
